According to PubChem BioAssay:
Results filed as inconclusive are left out.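 The calls were made as follows, unless noted: active = cell viability at or below a set limit in both duplicate runs, the limit being the all-compound median minus 4 SD (cut at about 23% in these data, passing the limit was not always enough); inconclusive = no clear call, values can overlap the other calls; inactive = the rest.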

Assays:
[1] = S. cerevisiae growth inhibition in permissive medium (OD615), pilot counter-assay for S. cerevisiae lifespan shortening project, permissive growth control (AID 705;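 active = growth inhibition above 25% in both replicates, a cutoff set 3 SD above the mean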); settings: OD615, 24 h, at 10 µM, active compounds read high
Method in brief: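 System: S. cerevisiae with engineered DeaD lifespan system / Measured by: absorbance (optical density) at 615 nm / Read-out: reduction in yeast growth (OD615) / Times: 4 h cell pre-growth, 24 h exposure at 30 °C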

[2] = S. cerevisiae growth inhibition in restrictive medium, OD615, pilot screen, restrictive growth control, yeast lifespan reduction project (AID 706;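 active = growth inhibition above a set limit, 3 SD over mean compound inhibition, in both replicates, cut at about 43% in these data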;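 also: modified DeaD lifespan yeast strain shifted to restrictive glucose medium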); settings: OD615, 48 h, at 10 µM, active compounds read high
Method in brief: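 System: Engineered S. cerevisiae DeaD strain | Buffer or medium: Glucose-based CSMM-D restrictive medium | Schedule: 4 h pre-incubation, 48 h exposure at 30 °C | Technique: Optical density at 615 nm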

[3] = doxorubicin toxicity protection in MRP-1 cells – H69AR cells, CellTiter-Glo, duplicate, MRP-1 activator project, pilot screen (AID 807;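 active = viability increase at or above a cutoff of the median across tested compounds plus 3 SD, cut at about 8.5% in these data, passing the limit was not always enough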;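 also: compound pretreatment 18-22 h then 72 h combined with doxorubicin; 0% = doxorubicin alone and 100% = vehicle without doxorubicin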); settings: H69AR viability with doxorubicin, CellTiter-Glo luminescence; at 10 µM; active compounds read high
[4] = viability of HCT116 without oncogenic beta-catenin – human colon tumor cells, pilot screen (AID 823); settings: HCT116 beta-catenin knockout viability, CellTiter-Glo, 60 h; at 10 µM; active compounds read low;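 also: 0% = wells killed by 20 µM Hyamine and 100% = untreated DMSO cell wells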
[5] = viability of PTEN-null HCT116 cells – cell-based, HCT116 clonal line, CellTiter-Glo, pilot screen (AID 824;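 active = viability at or below 27.92% in each of two runs, the all-compound median minus 4 SD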;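 also: 0% = 20 µM Hyamine control and 100% = vehicle cell control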); settings: HCT116 PTEN-deleted viability, 60 h, at 10 µM, active compounds read low
[6] = RAM pathway blockade in budding yeast – dse1pr::URA3 reporter, 5-FOA selection, pilot screen (AID 869;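 active = inhibition over a set limit, the all-compound mean plus 3 SD, in both replicate runs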;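 also: 0% = DMSO wells with no growth and 100% = 10 µM 1-NA-PP1 with full growth; RAM network block rescues cells from 5-FOA so hits raise OD615 growth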); settings: S. cerevisiae dse1pr::URA3 5-FOA growth, OD615, 2 d; at 10 µM; active compounds read high; strain carries analog-sensitive mutant Cbk1 kinase
[7] = RAM signaling pathway blockade in yeast – S. cerevisiae, Pdr1DBD-CYC8 efflux-inhibited sensitized strain, primary screen (AID 1298;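 active = RAM network inhibition above 8.4% in each of two replicates, 3 SD over the compound average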;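 also: 0% = DMSO untreated cells without growth and 100% = 10 µM 1-NA-PP1 full growth; higher means more yeast growth rescued from 5-FOA killing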); settings: S. cerevisiae cbk1-as DSE1-URA3 strain, 5-FOA growth OD615, 2 d; at 50 µM; active compounds read high

Cc1cc2cc(CNS(=O)(=O)N(C)C)ccc2[nH]1
inactive: growth inhibition [1] 0.12% | growth inhibition [2] -6.88% | viability increase [3] -0.59% | viability [4] 101% | viability [5] 106% | inhibition [6] 1.48% | RAM network inhibition [7] 3.27%

CCCCOc1ccc(/C(N)=N/O)cc1
inactive: growth inhibition [1] 7.3% | growth inhibition [2] 0.775% | viability increase [3] -5.85% | viability [4] 93.5% | viability [5] 93.7% | inhibition [6] 0.44% | RAM network inhibition [7] 1.83%

COC(=O)c1ccccc1NC(=O)C1CCCN(c2nnc(-n3cccc3)s2)C1 (stereo unspecified)
inactive: growth inhibition [1] -1.67% | growth inhibition [2] 4.77% | viability increase [3] -2.28% | viability [4] 86.2% | viability [5] 82.2% | inhibition [6] 1.65% | RAM network inhibition [7] 8.61%

Cc1nc2sc(C(c3ccco3)N3CCN(c4ccc(F)cc4)CC3)c(O)n2n1 (stereo unspecified)
inactive: growth inhibition [1] 0.055% | growth inhibition [2] -7.21% | viability increase [3] -0.62% | viability [4] 107% | viability [5] 99.9% | inhibition [6] 1.52% | RAM network inhibition [7] 3.54%

Cc1nc(N2CCN(c3ccccc3)CC2)c2c3c(sc2n1)CCC3
inactive: growth inhibition [1] -0.345% | growth inhibition [2] 29.8% | viability increase [3] 3% | viability [4] 73.8% | viability [5] 81.5% | inhibition [6] 1.38% | RAM network inhibition [7] 1.62%

Cc1ccc2oc(=O)c3cnn(CC(=O)N4CCc5ccccc5C4)c3c2c1
inactive: growth inhibition [1] -10.4% | growth inhibition [2] -4.8% | viability increase [3] -0.98% | viability [4] 93.5% | viability [5] 92.1% | inhibition [6] 1.77% | RAM network inhibition [7] 3.4%

CCC(NC(=O)c1ccccc1NC(=O)c1ccco1)C(=O)NC1CCCCC1 (stereo unspecified)
inactive: growth inhibition [1] -4.2% | growth inhibition [2] 7.98% | viability increase [3] -2.29% | viability [4] 89.1% | viability [5] 98.3% | inhibition [6] 1.35% | RAM network inhibition [7] 2.08%

O=C(C1CCC(CNc2c(N3CCCCC3)c(=O)c2=O)CC1)N1CCN(c2ccccn2)CC1 (stereo unspecified)
inactive: growth inhibition [1] -4.55% | growth inhibition [2] -1.08% | viability increase [3] -0.36% | viability [4] 102% | viability [5] 99.1% | inhibition [6] -0.5% | RAM network inhibition [7] 4.92%

CC(NS(C)(=O)=O)C(c1cccs1)N1CCN(Cc2ccccc2)CC1 (stereo unspecified)
inactive: growth inhibition [1] -7.18% | growth inhibition [2] 11.4% | viability increase [3] -1.92% | viability [4] 85.5% | viability [5] 87.3% | inhibition [6] 1.25% | RAM network inhibition [7] 3.61%

CCN(CC)S(=O)(=O)c1ccc(C(=O)OCC(=O)N2CCN(C(=O)c3ccco3)CC2)cc1
inactive: growth inhibition [1] -8.4% | growth inhibition [2] -3.91% | viability increase [3] 0.34% | viability [4] 89.7% | viability [5] 93.6% | inhibition [6] 1.86% | RAM network inhibition [7] 1.24%

CCCSc1nnc2c(n1)OC(c1cccn1C)N(C(C)=O)c1ccccc1-2 (stereo unspecified)
inactive: growth inhibition [1] -1.32% | growth inhibition [2] -5.99% | viability increase [3] -2.06% | viability [4] 97.7% | viability [5] 104% | inhibition [6] 0.505% | RAM network inhibition [7] 3.57%

Cc1cc(Nc2ccc(F)cc2Cl)n2nc(C)nc2n1
inactive: growth inhibition [1] -9.76% | growth inhibition [2] -13% | viability increase [3] -0.59% | viability [4] 109% | viability [5] 99.6% | inhibition [6] 1.51% | RAM network inhibition [7] 2.31%

CC1(C)CC(=O)c2cc(C(=O)N3CCN(CCO)CC3)c(=O)n(-c3ccc(Cl)cc3)c2C1
inactive: growth inhibition [1] -6.56% | growth inhibition [2] -25.4% | viability increase [3] -0.93% | viability [4] 103% | viability [5] 100% | inhibition [6] 1.81% | RAM network inhibition [7] 3.06%

COc1cccc(-c2nc(CS(=O)CC(=O)NC3CC3)c(C)o2)c1 (stereo unspecified)
inactive: growth inhibition [1] 1.62% | growth inhibition [2] 14.2% | viability increase [3] -2.91% | viability [4] 101% | viability [5] 101% | inhibition [6] 0.52% | RAM network inhibition [7] 0.14%

Cc1ccc2c(c1)NC(=O)C(CC(=O)O)O2 (stereo unspecified)
inactive: growth inhibition [1] 2.33% | growth inhibition [2] 0.555% | viability increase [3] -0.27% | viability [4] 103% | viability [5] 99.7% | inhibition [6] 1.48% | RAM network inhibition [7] 4.69%

COc1ccc(S(=O)(=O)NCCN2CCOCC2)c2ccccc12
inactive: growth inhibition [1] -1.53% | growth inhibition [2] -2.08% | viability increase [3] -1.32% | viability [4] 101% | viability [5] 95.1% | inhibition [6] -0.495% | RAM network inhibition [7] 1.53%

Cc1ccsc1C1C2=C(CC(C)(C)CC2=O)Nc2ncnn21 (stereo unspecified)
inactive: growth inhibition [1] -13.7% | growth inhibition [2] 11.9% | viability increase [3] -4.49% | viability [4] 101% | viability [5] 102% | inhibition [6] 1.98% | RAM network inhibition [7] 4.28%

CS(=O)(=O)N1Cc2ccccc2CC1C(=O)Nc1ccccc1C(N)=O (stereo unspecified)
inactive: growth inhibition [1] -2.29% | growth inhibition [2] -1.52% | viability increase [3] -1.04% | viability [4] 108% | viability [5] 97% | inhibition [6] 3.26% | RAM network inhibition [7] 7.36%
